The source made the active and inactive calls. No cut-off for these calls is given here.
tested on: Cladosporium cucumerinum; experiment: Antifungal activity against Cladosporium cucumerinum CCMI 206 at 100 ug by bioautographic TLC bioassay; assay type: functional, organism-based
In short: (§1)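 Bioautography on developed TLC plates against the fungus C. cucumerinum strain CCMI 206, obtained from the CCMI culture collection. Procedure followed Homans and Fuchs.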

SMILES | Activity
CC1(C)C=Cc2c(cc(O)c3c(=O)cc(-c4ccc(O)cc4)oc23)O1 | inactive
COc1cc2c(cc1C1COc3cc(O)ccc3C1=O)OCO2 (configuration not stated) | Active
CC1(C)C=Cc2cc(-c3coc4cc5oc(C(C)(C)O)cc5c(O)c4c3=O)ccc2O1 | inactive
COc1cc2c(cc1OC)[C@@H]1Oc3cc4c(cc3[C@@H]1CO2)OCO4 | Active
CC1(C)C=Cc2c(cc3occ(-c4ccc(O)cc4)c(=O)c3c2O)O1 | inactive
CC1(C)C=Cc2c(ccc(-c3coc4cc(O)cc(O)c4c3=O)c2O)O1 | Active
CC1(C)C=Cc2cc(-c3coc4cc5c(c(O)c4c3=O)CC(C(C)(C)O)O5)ccc2O1 (configuration not stated) | inactive
CC(C)=CCc1c(O)cc2occ(-c3ccc4c(c3)C=CC(C)(C)O4)c(=O)c2c1O | inactive
COc1cc(O)c2c(=O)c(-c3ccc(O)c(CC=C(C)C)c3)coc2c1CC=C(C)C | Active
CC(C)=CCc1cc(-c2coc3cc(O)c(CC=C(C)C)c(O)c3c2=O)ccc1O | inactive

tested on: Cladosporium cucumerinum; experiment: Induction of growth of Cladosporium cucumerinum CCMI 206 at 100 ug by bioautographic TLC bioassay; assay type: functional, organism-based; in short: as §1

SMILES | Activity
COc1cc2c(cc1O)[C@@H]1Oc3cc4c(cc3[C@@H]1CO2)OCO4 | Active
COc1c(O)cc2c(c1OC)OC[C@H]1c3cc4c(cc3O[C@@H]21)OCO4 | Active

Reference: ChEMBL document CHEMBL1159317, “Flavonoids from Ulex airensis and Ulex europaeus ssp. europaeus” (J Nat Prod, 2002)
